High-throughput results deposited in PubChem BioAssay by Johns Hopkins Ion Channel Center.
RGS4 act – RGS4 potentiators or activators, primary screen, cell-based, HEK293 M3R inducible RGS4, calcium flux. carbachol calcium flux Fluo4; active compounds read low. 0.92% of 310,000 active. B-score at 10 µM;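 active = B-score of the integrated calcium signal more than 4 SD below the library mean, with starting fluorescence not abnormally high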;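 also: negative B-score means reduced calcium response which marks RGS4 activation or potentiation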
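Material: M3R-expressing HEK293 line, RGS4 induced by doxycycline | Schedule: Overnight RGS4 induction, 30 min dye load 37 °C, 20 min compound RT | Measured by: Fluo4 fluorescence kinetic imaging of calcium | Read-out: Integrated calcium ratio converted to B score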
MrgX1 allo act – positive allosteric modulators of MrgX1, primary screen, HEK293 cells, Fluo-4 calcium flux. Mas-related G-protein coupled receptor member X1 (Homo sapiens), Q96LB2. FDSS; active compounds read high. B-score at 10 µM. 0.63% of 310,000 active;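 active = plate-corrected calcium response at least 3 library SD above typical, normal starting fluorescence, not activating the receptor alone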;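 also: compound read alongside a low EC10 to EC30 dose of BAM8-22 agonist; peak minus trough fluorescence over baseline measured at the second addition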
Target sequence (Q96LB2 whole entry, looked up): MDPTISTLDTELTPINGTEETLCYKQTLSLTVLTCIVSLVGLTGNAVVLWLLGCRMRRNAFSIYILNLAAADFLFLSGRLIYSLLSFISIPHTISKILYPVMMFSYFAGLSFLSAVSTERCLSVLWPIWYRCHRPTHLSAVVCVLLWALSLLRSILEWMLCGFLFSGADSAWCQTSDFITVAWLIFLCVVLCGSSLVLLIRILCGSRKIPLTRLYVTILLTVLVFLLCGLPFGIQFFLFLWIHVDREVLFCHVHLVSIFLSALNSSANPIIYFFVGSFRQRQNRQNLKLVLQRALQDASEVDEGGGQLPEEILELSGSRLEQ
MrgX1 antag – antagonists of human MrgX1 receptor, primary screen, HEK293 cells, Fluo-4 calcium flux | B-score at 10 µM | BAM8-22 antagonism; active compounds read low | Mas-related G-protein coupled receptor member X1 (Homo sapiens), Q96LB2 | 1.3% of 310,000 active | AID 588676, 2011;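 active = calcium-response B-score plate-corrected more than 3 library SD below zero, starting fluorescence within 5 deviations, no agonist response on first addition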;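 also: peak minus trough fluorescence over baseline after final BAM8-22 challenge near maximal dose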
MrgX1 agonist – agonists of human MrgX1 receptor, primary screen, HEK293 cells, Fluo-4 calcium flux; Mas-related G-protein coupled receptor member X1 (Homo sapiens), Q96LB2; Fluo-4 calcium fluorescence, agonist mode; active compounds read high; B-score at 10 µM; 0.44% of 310,000 active;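 active = calcium response B-score plate-corrected fluorescence ratio at least 3 library SD, with starting fluorescence B-score inside 5 SD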
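Assay system: MrgX1-expressing HEK293 cells / Amount: fifteen thousand cells per well / Doses: test compound in the initial addition of three / Timing: cells plated overnight, dye loaded 0.5 h 37 °C, 0.5 h room temperature / Technique: kinetic calcium dye fluorescence, Fluo-4 NW / Control set: positive and negative controls per plate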
RGS4 inh – RGS4 inhibitors, primary screen, cell-based, HEK293 M3R inducible RGS4, calcium flux | Fluo-4 calcium flux; active compounds read high; triggered by carbachol at its EC20 | B-score at 10 µM | 0.45% of 310,000 active;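 active = B-score, a plate-corrected calcium signal, over three deviations above library mean, with baseline fluorescence within five deviations of library mean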;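 also: RGS4 expression induced by doxycycline in cells with stable M3 receptor; B-score is computed from the integrated fluorescence ratio over baseline after carbachol; higher B-score means a larger calcium signal and so more RGS4 inhibition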
Target sequence (P49798 whole entry, looked up): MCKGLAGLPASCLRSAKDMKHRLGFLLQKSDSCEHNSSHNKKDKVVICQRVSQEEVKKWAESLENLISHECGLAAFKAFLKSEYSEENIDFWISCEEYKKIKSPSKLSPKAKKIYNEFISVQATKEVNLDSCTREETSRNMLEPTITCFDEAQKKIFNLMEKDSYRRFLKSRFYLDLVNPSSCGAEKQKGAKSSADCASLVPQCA
MrgX1 ag confirm – MrgX1 receptor agonists, duplicate retest, confirmation, HEK293 cells, Fluo-4 calcium flux. Fluo-4 calcium fluorescence, FDSS. activation, % at 10 µM. 78% of 600 active. shares compounds with MrgX1 agonist. AID 602412, 2012;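 active = calcium signal rise, corrected for plate position, at least 3 library SD high, with starting brightness within 5 such deviations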
MrgX1 PAM conf – MrgX1 positive allosteric modulators, duplicate retest, confirmation, HEK293 cells, Fluo-4 calcium flux; AID 602413, 2012; activation (ratio percentage), % at 10 µM; shares compounds with MrgX1 allo act; 13% of 1,200 active; Fluo-4 calcium fluorescence, FDSS;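 active = ratio at least 3 SD above the weak peptide control, stable starting fluorescence, no direct agonism earlier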;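 also: compound followed by low BAM8-22 agonist challenge near EC20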
MrgX1 ant reconf – MrgX1 receptor antagonists, duplicate retest, confirmation, HEK293 cells, Fluo-4 calcium flux; 19% of 2,300 active; remaining BAM8-22 calcium response % of control (active compounds read low), % at 10 µM; shares compounds with MrgX1 antag; BAM8-22 calcium flux; active compounds read low;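 active = remaining agonist calcium response no higher than 100% minus 3 SD of agonist-only control wells, with starting fluorescence near control levels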;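 also: agonist BAM8-22 given at a near maximal EC90 to ECmax level; peak minus minimum fluorescence divided by baseline after agonist addition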
HEK293 Ca flux – nonspecific calcium signal in parental HEK293, confirmation, counter-screen for MrgX1 antagonist project, parental HEK293 cells, Fluo-4 calcium flux | Fluo-4 calcium fluorescence, FDSS | shares compounds with MrgX1 antag | 2% of 4,000 active | fluorescence ratio F(max-min)/F0 at 10 µM | AID 624111, 2012;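 active = duplicate-averaged calcium fluorescence ratio at least three times the standard deviation of buffer wells, a nonspecific response in parental cells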
HEK293 Ca counter – calcium response in parental HEK293 cells, primary screen, counter-screen for MrgX1 allosteric activator project, cell-based, Fluo-4 calcium flux, duplicate. shares compounds with MrgX1 antag. 0.4% of 4,000 active. Fluo-4 fluorescence ratio; active compounds read high. AID 624114, 2012. fluorescence ratio F(max-min)/F0 at 10 µM;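 active = calcium fluorescence ratio, averaged over duplicates, at least 3 SD of the buffer-well ratio, meaning a nonspecific response in receptor-free cells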;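 also: untransfected parental HEK293 lacking MrgX1 used as counterscreen for MrgX1 allosteric activators; fluorescence change taken during the second addition on a kinetic imager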
HEK293 Ca cntr2 – calcium response in parental HEK293 cells, primary screen, counter-screen for MrgX1 agonist project, cell-based, Fluo-4 calcium flux, duplicate, agonist mode; fluorescence ratio F(max-min)/F0 at 10 µM; shares compounds with MrgX1 antag; 8.7% of 4,000 active; Fluo-4 calcium fluorescence (FDSS); active compounds read high;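 active = calcium fluorescence ratio at least three times the spread of buffer wells, meaning a non-specific response in parental cells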
The depositor's hits bear a star; i = inactive; x = no result shown; ! = repeats disagree. Only some compounds are listed: those with a hit (about 3.5% of all), similar ones and a draw of the others.

SMILES | RGS4 act | MrgX1 allo act | MrgX1 antag | MrgX1 agonist | RGS4 inh | MrgX1 PAM conf | HEK293 Ca flux | HEK293 Ca counter | HEK293 Ca cntr2 | others
CCCCCn1c(=O)c(C(=O)NCCc2ccccc2)c(O)c2ccccc21 | i | 7.6* | -8.2* | i | i | i | i | i | i | MrgX1 ant reconf=i
COc1nc2ccccc2c(=O)n1-c1ccc(Cl)cc1 | i | 12* | i | i | i | i | i | i | i
COc1ccc(C(=O)c2nc3ccccc3n2C(C)C)cc1 | i | 6.5* | i | i | i | i | i | i | i
C=CCN1CCc2cccc3c2[C@H]1Cc1ccc(O)c(O)c1-3 | i | 8.1* | i | i | i | i | i | i | i
O=C(NCNC(=O)NC1C(=O)NC(=O)N1CO)NC1C(=O)NC(=O)N1CO (stereo not given) | x | i | i | i | x | x | x | x | x
CCOC(=O)C1=C(N)Oc2cc(C)oc(=O)c2C12C(=O)N1c3c(cccc32)C(C)=CC1(C)C (stereo not given) | i | 9.2* | i | i | i | i | i | i | 87*
ClCCN1CCN(c2ccnc3cc(Cl)ccc23)CC1 | i | i | -17* | i | i | x | i | i | i | MrgX1 ant reconf=12%*
CC(C)(C#CCCCCC#CC(C)(C)[N+](C)(C)C)[N+](C)(C)C | i | i | i | i | i | x | x | x | x
CCN(CC(=O)Nc1ccc(C#N)c(Cl)c1)CC(=O)NC(C)(C)C | i | i | i | i | i | x | x | x | x
CCOC(=O)C1SC2(C(F)(F)F)CC1(O)c1c(C)cc(C)nc1O2 (stereo not given) | i | i | -7.8* | i | i | x | i | i | i | MrgX1 ant reconf=i
CC(C)(C)NC(=O)C1CC2CCCCC2CN1 (stereo not given) | i | i | i | i | i | x | x | x | x
Cc1cccn2c(=O)c3cc(C(=O)N4CCC5(CC4)OCCO5)n(C)c3nc12 | i | i | -4.7* | i | i | x | i | i | i | MrgX1 ant reconf=i
O=C1CC(c2ccccc2)CN1 (stereo not given) | i | i | i | i | i | x | x | x | x
Cc1ccc(N2C(=O)NC(=O)/C(=C\c3ccc([N+](=O)[O-])o3)C2=O)cc1 | i | i | i | i | i | x | x | x | x
COc1ccc(CN2CCCC(C(=O)c3cccc(Cl)c3)C2)cc1 (stereo not given) | i | i | i | i | i | x | x | x | x
CCOC(=O)C1CCN(C(C)C(=O)c2c(C)[nH]c3cc(C)ccc23)CC1 (stereo not given) | x | i | i | i | x | x | x | x | x
CN(C)C1(CNC(=O)Nc2ccc(Cl)c(Cl)c2)CCCCC1 | i | i | i | 30* | i | x | i | i | i | MrgX1 ag confirm=i
C#CC[N+]1(C)C2CCC1CC(O)C2 (stereo not given) | i | i | i | i | i | x | x | x | x
Cc1ccc2cc(CNCCc3ccccc3C)c(=O)[nH]c2c1 | i | i | i | i | i | x | x | x | x
CC(C)(C)c1ccc(O)c(CN2CCN(c3ccccc3)CC2)c1 | i | i | -9.3* | i | i | x | i | i | i | MrgX1 ant reconf=i
C[CH2][Hg][S]c1ccccc1C(=O)O | x | 6.5* | i | i | x | i | i | i | i
COc1nc2ccccc2c(=O)n1-c1ccc(C)cc1 | i | 18* | i | i | i | i | i | i | i
CN(C)C1(CNC(=O)c2cc(S(=O)(=O)N3CCOCC3)c(Cl)cc2Cl)CCCCC1 | i | i | i | i | i | x | x | x | x
CC1(C)CN=C(NCc2ccccc2)S1 | i | 6.4* | i | i | i | i | i | i | i
CCN1C(=O)CC(c2cccnc2)=Nc2ccccc21 | i | 6.4* | i | i | i | i | i | i | i
SMILES | RGS4 act | MrgX1 allo act | MrgX1 antag | MrgX1 agonist | RGS4 inh | MrgX1 PAM conf | HEK293 Ca flux | HEK293 Ca counter | HEK293 Ca cntr2 | others
CCOC(=O)c1[nH]ncc1CN1CCCC(C(=O)c2cccc(Cl)c2)C1 (stereo not given) | i | i | i | i | i | x | x | x | x
Cc1ccc(-n2c(C)nc3ccccc3c2=O)cc1C | i | 7.7* | i | i | i | 13%* | i | i | i
COc1ccccc1N1C(=O)NC(=O)/C(=C\c2cnn(-c3ccccc3)c2)C1=O | i | i | i | i | i | x | x | x | x
Cc1cc(C)n(-c2ccc(NN=C(C#N)C#N)cc2)n1 | i | i | i | 88* | i | x | i | i | 56* | MrgX1 ag confirm=215%*
CCOC(=O)C1=C(NC(=S)NC(=O)c2ccccc2)c2ccccc2CC12CCCC2 | i | x | x | x | i | x | x | x | x
Cc1ccc2c(c1)CC1(CN2C)C(=O)NC(=O)N(c2cccc(C)c2C)C1=O (stereo not given) | i | i | i | i | i | x | x | x | x
CCCCOc1nc2ccccc2c(=O)n1-c1ccccc1 | i | 9.2* | i | i | i | i | i | i | 48*
